Experimental data from ChEMBL document CHEMBL5252672, “Inhibition of mitochondrial metabolism by (-)-jerantinine A: synthesis and biological studies in triple-negative breast cancer cells” (RSC Med Chem, 2023).
The source made the active and inactive calls. The rule behind the calls is not given here.

Tests used:
[1] = system: MDA-MB-231; test: Antiproliferative activity against human MDA-MB-231 cells; assay type: functional, cell-based
How it was run: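 MDA-MB-231 cells grown in RPMI-1640 with 10% FBS at 37°C, 5% CO2. Seeded at 2000 cells/well, then exposed to graded compound concentrations, medium renewed every 2–3 days. On day 5, viability read by CyQUANT fluorescence (cellular DNA content).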

[2] = system: MDA-MB-231; test: Induction of ROS generation in human MDA-MB-231 cells at 2.5 to 40 uM incubated for 24 hrs by bioluminescence assay; assay type: functional, cell-based; conditions: dose 2.5-40 µM
How it was run: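 MDA-MB-231 cells stably carrying the lentiviral OxiLuc oxidative-stress reporter, sorted by FACS for mStrawberry. Plated at 5x10³ cells/well the day before, then given escalating doses for 24 h. Bioluminescence imaged on an IVIS Spectrum, and per-well photon flux quantified as photons/s/sr/cm².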

[3] = Cytotoxicity against vincristine-resistant human VJ-300 cells; assay type: functional, cell-based
[4] = Cytotoxicity against human MCF-10A cells; assay type: toxicity, cell-based
[5] = system: MDA-MB-231; test: Effect on metabolism in human MDA-MB-231 cells assessed as reduction in intracellular aspartate level at 5 uM incubated for 16 hrs by LC-MS based metabolomics analysis; assay type: functional, cell-based
How it was run: (§1)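 MDA-MB-231 cells in RPMI-1640 plus 10% FBS, treated 16 h with DMSO vehicle or compound at 5 μM. Untargeted metabolic profiling followed, with normalized metabolite levels compared between treated and vehicle groups.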

[6] = system: MDA-MB-231; test: Effect on metabolism in human MDA-MB-231 cells assessed as change in intracellular metabolite abundances at 5 uM incubated for 16 hrs by LC-MS based metabolomics analysis; assay type: functional, cell-based; how it was run: as §1
[7] = Effect on metabolism in human MDA-MB-231 cells assessed as reduction in argininosuccinic-acid level at 5 uM incubated for 16 hrs by LC-MS based metabolomics analysis; assay type: functional; parameters: scale not given: the % may be the effect or the level left; how it was run: as §1
[8] = Effect on metabolism in human MDA-MB-231 cells assessed as reduction in N-acetylaspartate level at 5 uM incubated for 16 hrs by LC-MS based metabolomics analysis; assay type: functional; parameters: scale not given: the % may be the effect or the level left; how it was run: as §1
[9] = Effect on metabolism in human MDA-MB-231 cells assessed as reduction in carbamoyl aspartate level at 5 uM incubated for 16 hrs by LC-MS based metabolomics analysis; assay type: functional; parameters: scale not given: the % may be the effect or the level left; how it was run: as §1
[10] = Inhibition of pyrimidine biosynthesis in human MDA-MB-231 cells assessed as fold increase in cytidine levels at 5 uM incubated for 16 hrs by LC-MS based metabolomics analysis; assay type: functional; how it was run: as §1
[11] = system: MCF7; test: Cytotoxicity against human MCF7 cells; assay type: functional, cell-based
[12] = system: T47D; test: Cytotoxicity against human T47D cells; assay type: functional, cell-based

Q: With CC[C@]12C=CCN3CC[C@@]4(C5=CC(=O)C(OC)=CC5=NC4=C(C(=O)OC)C1)[C@@H]32 as the compound, how does the IC50 [1] read?
A: 1960 nM

Q: And the Activity [2]?
A: inactive

Q: Which IC50 [3] does the source give for CC[C@]12C=CCN3CC[C@]4(C(=C(C(=O)OC)C1)Nc1cc(OC)c(OC(C)=O)cc14)[C@@H]32 [JERANTININE A ACETATE] here?
A: 830 nM

Q: And the IC50 [1]?
A: 2600 nM

Q: And the IC50 [4]?
A: 18800 nM

Q: Which results are given for CC[C@]12C=CCN3CC[C@]4(C(=C(C(=O)OC)C1)Nc1cc(OC)c(OS(=O)(=O)F)cc14)[C@@H]32?
A: IC50 [1]: 3720 nM; Activity [2]: inactive; Activity [5]: inactive

Q: With CC[C@]12C=CCN3CC[C@]4(C(=C(C(=O)OC)C1)Nc1ccc(OS(=O)(=O)F)cc14)[C@@H]32 as the compound, how does the IC50 [1] read?
A: 6170 nM

Q: What about the Activity [2] of the same compound?
A: inactive

Q: Which IC50 [1] does the source give for CC[C@]12C=CCN3CC[C@]4(C(=C(C(=O)OC)C1)Nc1ccc(O)cc14)[C@@H]32 [MELODININE P] here?
A: 1060 nM

Q: And the Activity [2]?
A: Active

Q: What does the source list for CC[C@]12C=CCN3CC[C@]4(C(=C(C(=O)OC)C1)Nc1ccccc14)[C@@H]32 [TABERSONINE]?
A: IC50 [1]: 5590 nM; Activity [2]: inactive

Q: Which IC50 [1] does the source give for CC[C@]12C=CCN3CC[C@]4(C(=C(C(=O)OC)C1)Nc1cc(OC)c(O)cc14)[C@@H]32 [JERANTININE A] here?
A: 1920 nM

Q: What about the IC50 [4] of the same compound?
A: 960 nM

Q: What about the Activity [2] of the same compound?
A: Active

Q: What about the Activity [6] of the same compound?
A: Active

Q: And the Activity [5]?
A: Active

Q: What about the Activity [7] of the same compound?
A: 90%

Q: What about the Activity [8] of the same compound?
A: 90%

Q: What about the Activity [9] of the same compound?
A: 90%

Q: What about the “fold change (FC)” value [10] of the same compound?
A: 10

Q: What about the IC50 [11] of the same compound?
A: 720 nM

Q: And the IC50 [12]?
A: 720 nM
